# procasp7 counter – activates human procaspase-7, counter-screen for procaspase-3 activators; P55210; recombinant procaspase-7, Ac-DEVD-pNA absorbance 405 nm; D23A/D198A/D206A triple mutant, cannot self-cleave; scale: DMSO 0, 5 µM enzyme 100; activation, % at 8.5 µM; 330,000 compounds, 0.093% hits;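 active = percent activation above the screen-wide mean plus 3 SD, cut at about 25% in these data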
#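 Assay system: Uncleavable procaspase-7 mutant enzyme; Input: 2 µM procaspase-7 mutant as dispensed; Also added: DEVD-pNA substrate; Medium: Zinc-free HEPES pH 7.4 with 300 mM NaCl, 0.01% Triton X-100; Timing: 1 h compound preincubation, 2 h substrate cleavage, 25 °C; Measured by: Epi-absorbance of released pNA at 405 nm, two timepoints.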
# PP1 inh – blocks human PP1-alpha phosphatase, a PP5 counter-screen; P62136; purified PP1alpha, OMFP fluorescence; inhibition, % at 6.7 µM; 320,000 compounds, 0.9% hits;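 active = inhibition above the mean inhibition of all tested compounds plus 3 SD, computed separately for each screening campaign, cut at about 15% in these data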
# Target sequence (P62136 whole entry, looked up): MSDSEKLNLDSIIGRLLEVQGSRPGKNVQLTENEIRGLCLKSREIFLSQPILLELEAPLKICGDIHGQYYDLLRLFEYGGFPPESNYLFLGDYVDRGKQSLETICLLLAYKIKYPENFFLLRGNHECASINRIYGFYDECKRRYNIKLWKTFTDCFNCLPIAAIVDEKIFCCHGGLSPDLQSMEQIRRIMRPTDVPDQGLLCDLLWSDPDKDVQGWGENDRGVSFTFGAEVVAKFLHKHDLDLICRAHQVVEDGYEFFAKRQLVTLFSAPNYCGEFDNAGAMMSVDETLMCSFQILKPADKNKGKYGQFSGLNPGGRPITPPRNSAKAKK
# proCasp3 act – activates human procaspase-3 | recombinant procaspase-3 D3A, Ac-DEVD-pNA absorbance 405 nm | AID 463141 | P42574 | activation, % at 8.5 µM | 330,000 compounds, 0.11% hits;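 active = activation above the mean of all tested compounds plus 3 SD, cut at about 21% in these data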
#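 Test system: Procaspase-3 D3A mutant, all three cleavage aspartates alanine | Dosing: Single dose, 8.5 µM nominal compound, 0.8% DMSO | Schedule: 1 h preincubation, 2 h reaction | Technique: 405 nm absorbance of p-nitroaniline, reads at 0 and 120 min | Repeats: One well per compound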
# PP5 inh – inhibitors of human protein phosphatase 5 (PP5); P53041; purified PP5c, OMFP substrate fluorescence; inhibition, % at 6.7 µM; 320,000 compounds, 0.18% hits; AID 1987;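 active = inhibition above the campaign's mean inhibition across all tested compounds plus 3 SD, cut at about 9.5% in these data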
# PP1 inh confirm – confirmation of human PP1 phosphatase inhibitors | purified PP1alpha, OMFP substrate fluorescence | shares compounds with PP1 inh | inhibition, % at 6.7 µM | 1,900 compounds, 52% hits;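 active = mean PP1 inhibition above a set limit taken from the earlier primary screen, cut at about 15% in these data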
# PP5 inh counter – inhibits human PP5 phosphatase in PP1 counter-screen; 1,900 compounds, 4% hits; shares compounds with PP1 inh; AID 2360; inhibition, % at 6.7 µM; purified PP5c, OMFP fluorescence;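 active = mean PP5 inhibition over triplicate wells above about 9.5% taken from the earlier PP1 screen, limit read from the data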
# Numbers stand for hits; – = inactive; · = no result shown. This is a sample that favours compounds with a hit; in the whole collection about 1.2% have one here.
SMILES,procasp7 counter,PP1 inh,proCasp3 act,PP5 inh,PP1 inh confirm,PP5 inh counter
NC(=O)[C@H]1CC2(CC(c3cccc(NC(=O)CC(c4ccccc4)c4ccccc4)c3)=NO2)CN1C(=O)CC(c1ccccc1)c1ccccc1 (stereo partly specified),–,21.9,–,–,28.7,11.8
O=C(NC1(Cc2ccccc2)CCN(CCc2cccs2)C1=O)c1ccccc1 (stereo unspecified),–,–,–,–,·,·
Cc1nc(SCc2ccc(Cl)c(Cl)c2)ncc1C(=O)O,–,–,–,–,·,·
CCc1nc(SCC(=O)NC2CC2)c2c(C)c(C)sc2n1,–,–,–,–,·,·
COCC(C)n1c(COc2ccccc2F)nnc1SCC(=O)Nc1oc(C)c2c(C)n[nH]c(=O)c12 (stereo unspecified),–,–,–,–,·,·
CCCOc1cccc(C2C(C(=O)c3ccc(C)o3)=C(O)C(=O)N2c2nc(C)c(C(C)=O)s2)c1 (stereo unspecified),–,25,–,–,32,–
O=C(O)c1[nH]c2ccccc2c1C(c1ccccc1)c1c(C(=O)O)[nH]c2ccccc12,–,–,–,–,·,·
N=C1/C(=C/c2ccc(-c3cccc(C(=O)O)c3)o2)C(=O)N=C2SC=C(c3ccccc3)N12,–,72,–,–,44,–
CCOC(=O)c1ccc(NS(=O)(=O)c2ccc(Cl)nc2)cc1,–,–,–,–,–,–
CN(c1ccccc1)S(=O)(=O)c1ccc(C(=O)Nc2nnc(C3CC3)o2)cc1,–,21.9,–,–,18.7,–
CN(C(=O)c1ccc(NC(=O)C2CCCN(C(=O)OC(C)(C)C)C2)cc1)C1CCC1 (stereo unspecified),–,·,–,·,·,·
Cc1nc2ccc(Br)cc2c(=O)n1Cc1cccs1,–,–,–,–,·,·
O=C(O)C(c1ccccc1)N1C(=O)/C(=C\c2ccc(-c3ccccc3Cl)o2)SC1=S (stereo unspecified),–,27.4,–,–,36.0,–
CC(Oc1cccc(Cl)c1)C(=O)Nc1ccc(N2CCOCC2)cc1N1CCOCC1 (stereo unspecified),–,–,–,–,·,·
CC1CCc2c(sc(NC(=O)C(=O)NCc3ccco3)c2C#N)C1 (stereo unspecified),–,20.0,–,–,20.9,–
CC(C)(C)NCCCCOc1ccccc1F,–,–,–,–,·,·
CC1CCCCC12NC(=O)N(CC(=O)N1CCN(c3ncccn3)CC1)C2=O (stereo unspecified),–,–,–,–,·,·
CCOC(=O)N1CCN(S(=O)(=O)c2ccc(C(=O)NNc3nc4cc(C)cc(C)c4s3)cc2)CC1,–,19,–,–,26,–
CCOC(=O)c1cc(-c2ccccc2)sc1NC(=O)CN1C(=O)NC(CC)(c2ccccc2)C1=O (stereo unspecified),–,17.8,–,–,–,–
CCN(c1ccccc1)S(=O)(=O)c1ccc(C(=O)Nc2nnc(C3CC3)o2)cc1,–,30.7,–,–,29.4,–
COc1ccc(C(CCN2CCN(c3ccccc3)CC2)c2c(OC)cc(OC)c3c(-c4ccccc4)cc(=O)oc23)cc1 (stereo unspecified),–,–,–,–,·,·
O=C1/C(=C/C=C/c2ccco2)SC(=S)N1NS(=O)(=O)c1ccccc1,–,21.2,–,–,–,–
COc1ccc(CCNC(=O)CNC(=O)c2ccccc2Br)cc1OC,–,–,–,–,·,·
c1ccc(CNc2nc(-c3ccccn3)nc3ccccc23)cc1,–,39,–,–,40,–
CNc1cc(CSC)nc(SCc2ccc(Cl)c(Cl)c2)n1,–,25.4,–,–,–,–
CCOC(=O)c1sc(N2C(=O)C(O)=C(C(=O)c3ccco3)C2c2ccco2)nc1C (stereo unspecified),–,18,–,–,–,–
Cc1cc(/C=N/n2cnnc2)c(C)n1-c1ccc(OCc2ccc(Cl)cc2)cc1,–,28,–,–,26,–
CCOC(=O)c1sc2nc(C)nc(N3CCN(c4ncccn4)CC3)c2c1C,–,–,–,–,·,·
